Experimental findings from PubChem BioAssay AID635 (SRMLSC, 2007) are described below.

Hit rate of the full screen: of about 1,300 compounds, about 40 (3%) were called active. These entries were drawn from the full list. Entries with a potency or affinity are not part of this list. A number with no mark means an inactive call. How the calls were made is not given here.

The nature of the test: growth inhibition of wild-type E. coli BW25113 pool, dose response, OD615 (AID 635). To be noted: pooled mutant strains; at 100 µM (top of the series). The method, boiled down: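 times: 20 h, 37 °C growth with compound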
`Cc1cc(NC(=O)C2CCCCC2)nc2c1c(=O)oc1ccccc12`: the growth inhibition was -2.5%.
On to `CCOC(=O)C1CN(c2cc3c(cc2F)c(=O)c(C(=O)O)cn3CC)OC1C(=O)OCC` (configuration not stated), for which the growth inhibition is 0.67%.
Next, `Cn1c(C(=O)N2CCc3ccccc3C2)cc2oc3ccccc3c21`: -4.13%; `O=C(NC1CCCCCCC1)c1ccccc1O`: 0.38%; `CCCCOc1ccc(S(=O)(=O)N2CCCCCC2)cc1`: 3.61%.
Next, `Cc1cccc(S(=O)(=O)Nc2nc3ccccc3nc2NCc2ccco2)c1`: 2.5%; `CCn1cc(C(=O)NC2CCCCC2C)c(=O)c2ccc(C)nc21` (configuration not stated): 7.04%; `COc1nnc(-c2ccc(N3CCCCC3)c(N)c2)c2ccccc12`: 9.66%.
Next, `Cn1c(-c2ccc3c(c2)OCO3)cnc1N`: -1.76% (active).
On to `Cc1ccc(CN2C(=O)NC(=O)C3(Cc4c(nc5ccccn5c4=O)N4CCCCCC43)C2=O)cc1` (configuration not stated), for which the growth inhibition was -2%.
On to `O=C(O)c1cc(Cl)c2ccccc2c1O`, for which the growth inhibition was 9.52%.
The figure for `O=S(=O)(Nc1cc(Cl)ccc1N1CCCCC1)c1cccs1` is 3.05%; for `CC1CCN(S(=O)(=O)c2ccc(Cl)cc2Br)CC1` it is 7.88%; for `CC(=O)Nc1cccc(NC(=O)c2oc3ccccc3c2C)c1` it is 2.78%.
The figure for `COc1ccc(NS(=O)(=O)c2ccc3oc(Nc4ccc5c(c4)OCCO5)nc3c2)cc1` is -4.76%; for `N#Cc1ccc(CSc2nnc(-c3cccs3)n2-c2ccccc2)cc1` it is -1.14%.
The figure for `Cc1noc(NS(=O)(=O)c2ccc(NC(=O)COc3ccc(Cl)cc3Cl)cc2)c1C` is 2.59%; for `CCOc1ccc(OCCSc2nnnn2C2CCCCC2)cc1` it is 2.59%; for `Cc1csc(NC(=O)c2cccc(Cn3nc(C)c(Br)c3C)c2)n1` it is 1.33%.
With `Cc1ccc(C)c(N2CCN(C(=O)c3ccc(NS(=O)(=O)c4c(C)noc4C)cc3)CC2)c1`, the growth inhibition is 3.98%.
Next, `CCN(CC)c1nc(N)c2c(N)nc3c(c2c1C#N)CC(c1ccccc1)O3` (configuration not stated): 9.58%; `CC1Cc2ccccc2N1C(=O)Cn1c(=O)oc2cc(S(=O)(=O)NC3CCCC3)ccc21` (configuration not stated): -2.66%.
Next, `N#Cc1nc(COc2ccc(F)cc2)oc1N1CCN(Cc2ccccc2)CC1`: -4.59%.
Next, `O=c1c2c(nc3n1CCCCC3)-c1ccccc1CC21CCCC1`: -5.17%.
Take `CCCN(CCC)S(=O)(=O)c1ccc(C(=O)Nc2nnc(-c3cccc(OC)c3)o2)cc1`: the growth inhibition is -1.14%.
The figure for `COc1cc(NS(=O)(=O)c2ccc(NC(=O)COc3ccccc3Cl)cc2)nc(OC)n1` is -7.59%; for `CC(C)(C)C(=O)Cn1c(=N)n(Cc2ccccc2)c2ccccc21` it is 1.48%; for `COC(=O)c1ccc(OC)c(CSc2nnc(COc3ccccc3)o2)c1` it is 0.08%.
The figure for `Cc1ccc(C(c2nnnn2CCc2ccccc2)N2CCSCC2)cc1` (configuration not stated) is -0.97%; for `Cc1nn(-c2ccccc2)c2sc(C(=O)N(CC(=O)NC(C)(C)C)Cc3ccco3)cc12` it is -4.44%; for `Cc1cc(Cl)cc(C)c1OCCCCn1ccnc1` it is 8.19%.
The figure for `CCOc1ccc(S(=O)(=O)Nc2cccc(Cl)c2)cc1` is 12.8%; for `Cc1nc2c(C(=O)NCc3ccc4c(c3)OCO4)c[nH]n2c(=O)c1Cc1ccccc1F` it is 0.56%.
As for `COc1ccc(-c2csc(NCc3ccco3)n2)cc1C`, the growth inhibition was -4.35%.
The figure for `COc1ccc(C(=O)Nn2cnc3scc(-c4cccs4)c3c2=O)c(O)c1` is 0.89%.
The figure for `CCOc1cc(S(=O)(=O)N2CCN(Cc3ccccc3)CC2)ccc1Br` is -3.26%; for `CCOC(=O)c1nnn(-c2nonc2-n2cccc2)c1CN1CCC(C)CC1` it is 3.87%; for `Oc1ccccc1-c1cc(-c2ccc3c(c2)OCCO3)n[nH]1` it is 5.21%.
The figure for `CCc1nc(N2CCCCC2)c2oc3ccccc3c2n1` is -3.08%.
Regarding `c1ccc(-c2oc3ncnc(NCCCn4ccnc4)c3c2-c2ccccc2)cc1`, the growth inhibition was 13.2%.
Next, `Cc1ccc2c3c1C1(C(=O)N3C(C)(C)CC2C)C(C#N)=C(N)Oc2cc(O)ccc21` (configuration not stated): 4.82%.
The figure for `COc1ccc(Oc2cn[nH]c2-c2ccc(O)cc2O)cc1` is -1.15%; for `Cc1ccc2nc(NC(=O)CNS(=O)(=O)c3ccc(Br)s3)sc2c1` it is 1.78%; for `CC(C)(C)n1nnnc1C(c1cccs1)N(Cc1ccccc1)Cc1cccnc1` (configuration not stated) it is 3.16%.
The figure for `CCOC(=O)c1c(-c2ccccc2)nnn1-c1nc(OCC)nc(N2CCCCC2)n1` is 0.78%.
Regarding `CC(C)C(C(=O)NCc1ccco1)N(C(=O)CNS(=O)(=O)c1ccc(Cl)cc1)C1CCCC1` (configuration not stated), the growth inhibition was -9.91%.
Next, `CCOc1cc(C)c(C(C)C)cc1S(=O)(=O)N1CC(C)OC(C)C1` (configuration not stated): 3.51%; `CCOC(=O)c1cnc(-n2nc(C)cc2C)nc1NCc1ccccc1`: 0.66%.
Next, `O=C(CCSc1nc(-c2ccco2)cc(C(F)(F)F)n1)N1CCCc2ccccc21`: -1.07%; `CCCCOn1c(C)c(C(=O)OCC)c2c3nonc3ccc21`: 2.87%.
As to `Cc1cc(=O)[nH]c(SCC(=O)Nc2nc(-c3ccccc3)cs2)n1`, the growth inhibition was 4.29%.
Next, `Cc1cc(N2CCCCC2)n2ncc(-c3ccccc3)c2n1`: 1.76%.
The figure for `Cc1cccc(Cc2c(C)nc3c(C(=O)NCc4ccco4)cnn3c2C)c1` is -6.42%; for `Cc1ccc(SC/C(O)=C(\C#N)c2nc3ccccc3s2)cc1` it is 0.79%.
Next, `O=C(c1ccco1)N1CCN(c2c(-c3ccccc3)c3cc(Cl)ccc3[nH]c2=O)CC1`: 0.97%; `COc1ccc(OCC(O)Cn2c(=N)n(Cc3ccccc3)c3ccccc32)cc1` (configuration not stated): 12.8%; `Cc1ccc(C)c(SCC(=O)Nc2nnc(-c3ccccc3)o2)c1`: 6.77%.
In the case of `O=C(CSc1nc2ccccc2o1)Nc1nc2c(s1)CCCC2`, the growth inhibition is -2.1%.
The figure for `CCn1c2ccccc2c2nnc(SCc3ccccc3)nc21` is -4.04%; for `CC(C)(C)c1cc(C(F)(F)F)nc(SCCCNC(=O)c2ccco2)n1` it is 6.78%; for `OCCn1c(-c2ccc3c(c2)OCO3)csc1=Nc1ccccc1` it is -0.74%.
Next, `Cc1csc(SCC(=O)Nc2nc(-c3ccccc3)cs2)n1`: 0.45%; `CCCn1nnnc1NC(=O)CSc1ccc(Cl)cc1`: 1.76%.
The figure for `COc1ccc(-c2[nH]ncc2Oc2ccccc2OC)c(O)c1` is 7.41%; for `Cc1cccc(Nc2nc(NCc3ccco3)nc(N3CCOCC3)n2)c1` it is 0.54%.
As for `N#Cc1c(N)oc(-c2ccc3c(c2)OCO3)c1-c1ccc2c(c1)OCO2`, the growth inhibition is 1.41%.
Next, `Cc1ccc(C(C(=O)NC2CCCC2)N(Cc2cccs2)C(=O)CNC(=O)c2cccs2)o1` (configuration not stated): 5.18%; `O=C(COc1ccccc1)Nc1nnc(-c2ccc(Cl)s2)o1`: 2.47%; `COc1ccc2nc(NC(=O)CSc3nnnn3C3CCCCC3)sc2c1`: 0.18%.
Next, `COc1ccc(CN(C(=O)CN2C(=O)COc3ccccc32)C2CCCC2)c(OC)c1`: 6.95%; `Cc1cccc(N(C)C(=O)c2cc3cc4ccc(C)cc4nc3o2)c1`: -7.96%.
`CCc1nc2sc3ccccc3c(=O)c2c(=O)n1Cc1ccco1`: the growth inhibition was 5.6%.
Take `Cc1cc(C)c(C#N)c(SCC(=O)OC2CCCCC2)n1`: the growth inhibition is 4.58%.
With `O=C(c1cc2ccccc2o1)N1CCN(c2ccccc2Cl)CC1`, the growth inhibition was -2.73%.
With `CCOC(=O)c1cn(CC)c2cc(N3CCOCC3)c(F)cc2c1=O`, the growth inhibition was 3.52%.
The figure for `COc1cccc(NC(=O)N2CCN(c3cccc(C)c3C)CC2)c1` is -2.15%.
The figure for `CCn1c(CNc2cccc(Cl)c2)nnc1SCC(=O)OC1CCCCC1` is 1.08%.
The figure for `CCCn1nnc(NC(=O)COc2ccc(C3CCCCC3)cc2)n1` is 6.61%; for `Cc1ccc(SCC(=O)N(Cc2nc(-c3ccccc3)no2)C(C)C)cc1` it is 3.99%; for `Clc1ccc(Cl)c(-c2nn3c(COc4ccccc4)nnc3s2)c1` it is 2.46%.
For the compound `O=C(NC12CC3CC(CC(C3)C1)C2)c1ccccc1O`, the growth inhibition is 8.6%.
Next, `COc1cccc(-c2cc(C(=O)N3CCc4ccccc4C3)no2)c1`: -1.57%.
Next, `CCCc1cc(C(=O)N2CCN(c3ccccc3C)CC2)cs1`: 3.4%; `CC(C)c1nc(N2CCN(C(=O)c3ccco3)CC2)c2c3c(sc2n1)CCCC3`: 4.77%.
Next, `Cc1ccc2c(c1)NC(=O)C(CC(=O)NCCCN1CCN(c3cc(Cl)ccc3C)CC1)O2` (configuration not stated): 1.34%; `Cc1ccc(Cl)cc1NC(=O)CC(O)(C(F)(F)F)C(F)(F)F`: 15.3%.
`Clc1ccc(OCc2nc(-c3ccccn3)n[nH]2)cc1`: the growth inhibition was 3.08%.
Next, `COc1ccc2nc(NC(=O)C3CCCN(S(=O)(=O)c4cccs4)C3)sc2c1` (configuration not stated): -10.2%; `c1ccc2oc(SCc3nc4ccccc4s3)nc2c1`: -0.66%; `COc1cccc(-c2csc(N3CCN(C(=O)C4CCCCC4)CC3)n2)c1`: -1.87%.
The figure for `CC(C)CCOC(=O)c1c(N)n(CC2CCCO2)c2nc3ccccc3nc12` (configuration not stated) is 4.63%.
The figure for `CC(C)OCCCNc1ncnc2c1[nH]c1ccc(F)cc12` is -0.56%.
For the compound `CCOC(=O)c1csc(Nc2nc3ccc(F)cc3s2)n1`, the growth inhibition was -0.43%.
On to `CC(C)c1nnc(NC(=O)c2c(O)c3cccc4c3n(c2=O)CC4)s1`, for which the growth inhibition was -11%.
The figure for `COc1ccc2[nH]c3c(=O)n(CCCCC(=O)NCCN4CCCC4)c(=S)[nH]c3c2c1` is -2.44%; for `O=C(c1ccc2c(=O)n(C3CCCC3)c(=S)[nH]c2c1)N1CCN(C2CCCCC2)CC1` it is 0.27%.
The figure for `O=C1OC(c2ccc(O)cc2)(c2ccc(O)cc2)c2ccccc21` is 0.54%.
On to `O=C(Nc1nc2n(n1)C(c1ccc(Cl)cc1)CC(c1ccc(Cl)cc1)N2)c1ccco1` (configuration not stated), for which the growth inhibition was 9.43%.
Next, `CCC(C(=O)Nc1ccccc1OC)n1c(C(=O)OC)cc2ccsc21` (configuration not stated): 2.88%; `COc1ccc(-c2[nH]c(-c3cccc(OC)c3)nc2SCC(=O)NCc2ccco2)cc1`: -2.87%.
The figure for `O=S(=O)(N1CCCCC1)n1c(Cc2ccccc2)nc2ccccc21` is 2.59%; for `Cc1cc(NC(=O)Cn2nnc3sc4c(c3c2=O)CCC(C(C)(C)C)C4)no1` (configuration not stated) it is -1.22%.
For the compound `Cc1ccc(C2C(S(C)(=O)=O)=C(O)C(=O)N2c2ccccc2)cc1` (configuration not stated) (tested in a mixture with another compound), the growth inhibition was 3.27%.
Next, `COC(=O)c1c(NC(=O)Cc2cccs2)sc2c1CCCC2`: 4.36%; `COCc1nnc(NC(=O)c2ccc(S(=O)(=O)N(C)C3CCCCC3)cc2)o1`: 0.24%; `CCOC(=O)c1c(NS(=O)(=O)c2cccc(OC)c2)sc2c1CCC2`: 0.74%.
`COc1ccccc1-c1noc(CCC(=O)Nc2cccc(C(F)(F)F)c2)n1`: the growth inhibition is 9.08%.
